Laboratory results from ChEMBL document CHEMBL4732243, “Design, synthesis, and structure activity relationship analysis of new betulinic acid derivatives as potent HIV inhibitors” (Eur J Med Chem, 2021).

How the values were obtained:
[1] = test system: Human immunodeficiency virus 1; assay: Antiviral activity against HIV-1 NL4-3 infected in human MT4 cells assessed as reduction in p24 gag protein incubated for 4 days by ELISA; format: functional, organism-based; details: Human immunodeficiency virus 1, NL4-3, MT4, 96 h
Outline: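 MT-4 cells infected with HIV-1 NL4-3 at MOI 0.01, serial compound concentrations, in 96-well format. Supernatant p24 antigen measured by capture ELISA on day 4 post-infection. IC50 is the concentration that inhibits NL4-3 replication by 50%. Bevirimat run in parallel as the reference.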

[2] = test system: MT4; assay: Cytotoxicity against human MT4 cells assessed as reduction in cell viability incubated for 2 days by CytoTox-Glo cytotoxicity assay; format: cell-based; details: mt4, 48 h, time 2 day
Outline: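 Mock-infected MT-4 cells cultured 2 days with a range of compound concentrations. Viability measured by CytoTox-Glo, following the kit protocol, as percent viable cells. CC50 is the concentration giving a 50% reduction in cell viability.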

## C=C(C)[C@@H]1CC[C@]2(C(=O)NCCCNC(=O)/C=C/c3ccc4c(c3)OCO4)CC[C@]3(C)[C@H](CC[C@@H]4[C@@]5(C)CC[C@H](OC(=O)CC(C)(C)C(=O)O)C(C)(C)[C@@H]5CC[C@]43C)[C@@H]12
[1]; read-out: IC50
  IC50: 17 nM
[1]; read-out: pIC50 (converted)
  IC50: 17 nM
[2]
  CC50: > 2000 nM

## C=C(C)[C@@H]1CC[C@]2(C(=O)N3CCN(C(=O)/C=C/c4ccc(OCOC)c(OCOC)c4)CC3)CC[C@]3(C)[C@H](CC[C@@H]4[C@@]5(C)CC[C@H](OC(=O)CC(C)(C)C(=O)O)C(C)(C)[C@@H]5CC[C@]43C)[C@@H]12
[2]
  CC50: > 2000 nM

## C=C(C)[C@@H]1CC[C@]2(C(=O)N3CCN(C(=O)/C=C/c4ccc([N+](=O)[O-])cc4)CC3)CC[C@]3(C)[C@H](CC[C@@H]4[C@@]5(C)CC[C@H](OC(=O)CC(C)(C)C(=O)O)C(C)(C)[C@@H]5CC[C@]43C)[C@@H]12
[1]; read-out: IC50
  IC50: 110 nM
[1]; read-out: pIC50 (converted)
  IC50: 110 nM
[2]
  CC50: > 2000 nM

## C=C(C)[C@@H]1CC[C@]2(C(=O)N3CCN(C(=O)/C=C/c4ccc5occc5c4)CC3)CC[C@]3(C)[C@H](CC[C@@H]4[C@@]5(C)CC[C@H](OC(=O)CC(C)(C)C(=O)O)C(C)(C)[C@@H]5CC[C@]43C)[C@@H]12
[1]; read-out: IC50
  IC50: 150 nM
[1]; read-out: pIC50 (converted)
  IC50: 151 nM
[2]
  CC50: > 2000 nM

## C=C(C)[C@@H]1CC[C@]2(C(=O)N3CCN(C(=O)/C=C/c4cccc(OC)c4)CC3)CC[C@]3(C)[C@H](CC[C@@H]4[C@@]5(C)CC[C@H](OC(=O)CC(C)(C)C(=O)O)C(C)(C)[C@@H]5CC[C@]43C)[C@@H]12
[1]; read-out: IC50
  IC50: 150 nM
[1]; read-out: pIC50 (converted)
  IC50: 151 nM
[2]
  CC50: > 2000 nM

## C=C(C)[C@@H]1CC[C@]2(C(=O)N3CCN(C(=O)/C=C/c4ccc(OCCCCCCCC)c(OC)c4)CC3)CC[C@]3(C)[C@H](CC[C@@H]4[C@@]5(C)CC[C@H](OC(=O)CC(C)(C)C(=O)O)C(C)(C)[C@@H]5CC[C@]43C)[C@@H]12
[1]; read-out: IC50
  IC50: > 1000 nM

## C=C(C)[C@@H]1CC[C@]2(C(=O)N3CCN(CCCCC(=O)N4CCN(c5cc(NCc6ccccc6)ncn5)CC4)CC3)CC[C@]3(C)[C@H](CC[C@@H]4[C@@]5(C)CC[C@H](OC(=O)CC(C)(C)C(=O)O)C(C)(C)[C@@H]5CC[C@]43C)[C@@H]12
[1]; read-out: IC50
  IC50: 12 nM
[2]
  CC50: > 2000 nM

## C=C(C)[C@@H]1CC[C@]2(C(=O)N3CCN(C(=O)/C=C/c4ccc(OC)c(OC)c4)CC3)CC[C@]3(C)[C@H](CC[C@@H]4[C@@]5(C)CC[C@H](OC(=O)CC(C)(C)C(=O)O)C(C)(C)[C@@H]5CC[C@]43C)[C@@H]12
[2]
  CC50: > 2000 nM

## C=C(C)[C@@H]1CC[C@]2(C(=O)OCCCNc3nccs3)CC[C@]3(C)[C@H](CC[C@@H]4[C@@]5(C)CC[C@H](OC(=O)CC(C)(C)C(=O)O)C(C)(C)[C@@H]5CC[C@]43C)[C@@H]12
[1]; read-out: IC50
  IC50: 39 nM
[1]; read-out: pIC50 (converted)
  IC50: 38.9 nM
[2]
  CC50: > 2000 nM

## C=C(C)[C@@H]1CC[C@]2(C(=O)N3CCN(C(=O)CC(C)(C)C(=O)O)CC3)CC[C@]3(C)[C@H](CC[C@@H]4[C@@]5(C)CC[C@H](O)C(C)(C)[C@@H]5CC[C@]43C)[C@@H]12
[1]; read-out: IC50
  IC50: > 1000 nM

## C=C(C)[C@@H]1CC[C@]2(C(=O)N3CCN(C(=O)/C=C/c4cccc(C(F)(F)F)c4)CC3)CC[C@]3(C)[C@H](CC[C@@H]4[C@@]5(C)CC[C@H](OC(=O)CC(C)(C)C(=O)O)C(C)(C)[C@@H]5CC[C@]43C)[C@@H]12
[1]; read-out: IC50
  IC50: 560 nM
[1]; read-out: pIC50 (converted)
  IC50: 562 nM
[2]
  CC50: > 2000 nM

## C=C(C)[C@@H]1CC[C@]2(C(=O)O)CC[C@]3(C)[C@H](CC[C@@H]4[C@@]5(C)CC[C@H](OC(=O)CC(C)(C)C(=O)O)C(C)(C)[C@@H]5CC[C@]43C)[C@@H]12 [BEVIRIMAT]
[2]
  CC50: > 2000 nM

## C=C(C)[C@@H]1CC[C@]2(C(=O)N3CCN(C(=O)/C=C/c4ccc(OCc5cccc([N+](=O)[O-])c5)c(OC)c4)CC3)CC[C@]3(C)[C@H](CC[C@@H]4[C@@]5(C)CC[C@H](OC(=O)CC(C)(C)C(=O)O)C(C)(C)[C@@H]5CC[C@]43C)[C@@H]12
[1]; read-out: IC50
  IC50: 750 nM
[1]; read-out: pIC50 (converted)
  IC50: 759 nM
[2]
  CC50: > 2000 nM

## C=C(C)[C@@H]1CC[C@]2(C(=O)N3CCN(C(=O)/C=C/c4ccc(Cl)cc4)CC3)CC[C@]3(C)[C@H](CC[C@@H]4[C@@]5(C)CC[C@H](OC(=O)CC(C)(C)C(=O)O)C(C)(C)[C@@H]5CC[C@]43C)[C@@H]12
[1]; read-out: IC50
  IC50: 360 nM
[1]; read-out: pIC50 (converted)
  IC50: 363 nM
[2]
  CC50: > 2000 nM

## C=C(C)[C@@H]1CC[C@]2(C(=O)N3CCN(C(=O)/C=C/c4ccc5c(c4)OCCO5)CC3)CC[C@]3(C)[C@H](CC[C@@H]4[C@@]5(C)CC[C@H](OC(=O)CC(C)(C)C(=O)O)C(C)(C)[C@@H]5CC[C@]43C)[C@@H]12
[1]; read-out: IC50
  IC50: 50 nM
[1]; read-out: pIC50 (converted)
  IC50: 50.1 nM
[2]
  CC50: > 2000 nM

## C=C(C)[C@@H]1CC[C@]2(C(=O)OCCCOC(=O)/C=C/c3ccc(OC)cc3)CC[C@]3(C)[C@H](CC[C@@H]4[C@@]5(C)CC[C@H](OC(=O)CC(C)(C)C(=O)O)C(C)(C)[C@@H]5CC[C@]43C)[C@@H]12
[1]; read-out: IC50
  IC50: 850 nM
[1]; read-out: pIC50 (converted)
  IC50: 851 nM
[2]
  CC50: > 2000 nM

## C=C(C)[C@@H]1CC[C@]2(C(=O)N3CCN(C(=O)CCc4ccc5c(c4)OCO5)CC3)CC[C@]3(C)[C@H](CC[C@@H]4[C@@]5(C)CC[C@H](OC(=O)CC(C)(C)C(=O)O)C(C)(C)[C@@H]5CC[C@]43C)[C@@H]12
[1]; read-out: IC50
  IC50: 22 nM
[1]; read-out: pIC50 (converted)
  IC50: 21.9 nM
[2]
  CC50: > 2000 nM

## C=C(C)[C@@H]1CC[C@]2(C(=O)CC(=O)CC(C)(C)C(=O)O)CC[C@]3(C)[C@H](CC[C@@H]4[C@@]5(C)CC[C@H](OC(=O)/C=C/N6CCN(C(=O)OC(C)(C)C)CC6)C(C)(C)[C@@H]5CC[C@]43C)[C@@H]12
[1]; read-out: IC50
  IC50: > 1000 nM

## C=C(C)[C@@H]1CC[C@]2(C(=O)OCCCOC(=O)/C=C/c3ccc(N(C)C)cc3)CC[C@]3(C)[C@H](CC[C@@H]4[C@@]5(C)CC[C@H](OC(=O)CC(C)(C)C(=O)O)C(C)(C)[C@@H]5CC[C@]43C)[C@@H]12
[1]; read-out: IC50
  IC50: > 1000 nM

## C=C(C)[C@@H]1CC[C@]2(C(=O)N3CCN(C(=O)/C=C/c4ccc(OCOC)c(OCCCCCCCC)c4)CC3)CC[C@]3(C)[C@H](CC[C@@H]4[C@@]5(C)CC[C@H](OC(=O)CC(C)(C)C(=O)O)C(C)(C)[C@@H]5CC[C@]43C)[C@@H]12
[1]; read-out: IC50
  IC50: > 1000 nM

## C=C(C)[C@@H]1CC[C@]2(C(=O)N3CCN(C(=O)CC(C)(C)C(=O)O)CC3)CC[C@]3(C)[C@H](CC[C@@H]4[C@@]5(C)CC[C@H](OC(=O)/C=C/c6ccc7c(c6)OCO7)C(C)(C)[C@@H]5CC[C@]43C)[C@@H]12
[1]; read-out: IC50
  IC50: > 1000 nM

## C=C(C)[C@@H]1CC[C@]2(C(=O)CC(=O)CC(C)(C)C(=O)O)CC[C@]3(C)[C@H](CC[C@@H]4[C@@]5(C)CC[C@H](OC(=O)/C=C/c6ccc(OCOC)c(OCOC)c6)C(C)(C)[C@@H]5CC[C@]43C)[C@@H]12
[1]; read-out: IC50
  IC50: > 1000 nM

## C=C(C)[C@@H]1CC[C@]2(C(=O)O)CC[C@]3(C)[C@H](CC[C@@H]4[C@@]5(C)CC[C@H](OC(=O)/C=C/c6ccc7c(c6)OCO7)C(C)(C)[C@@H]5CC[C@]43C)[C@@H]12
[1]; read-out: IC50
  IC50: > 1000 nM

## C=C(C)[C@@H]1CC[C@]2(C(=O)N3CCN(CCCCC(=O)N4CCN(C(=O)/C=C/c5ccc6c(c5)OCO6)CC4)CC3)CC[C@]3(C)[C@H](CC[C@@H]4[C@@]5(C)CC[C@H](OC(=O)CC(C)(C)C(=O)O)C(C)(C)[C@@H]5CC[C@]43C)[C@@H]12
[2]
  CC50: > 2000 nM

## C=C(C)[C@@H]1CC[C@]2(C(=O)N3CCN(C(=O)/C=C/c4ccc(OCCCCCCCC)c(OCCCCCCCC)c4)CC3)CC[C@]3(C)[C@H](CC[C@@H]4[C@@]5(C)CC[C@H](OC(=O)CC(C)(C)C(=O)O)C(C)(C)[C@@H]5CC[C@]43C)[C@@H]12
[1]; read-out: IC50
  IC50: > 1000 nM

## C=C(C)[C@@H]1CC[C@]2(C(=O)OCCCCCCCCN3CCN(C(=O)/C=C/c4ccc5c(c4)OCO5)CC3)CC[C@]3(C)[C@H](CC[C@@H]4[C@@]5(C)CC[C@H](OC(=O)CC(C)(C)C(=O)O)C(C)(C)[C@@H]5CC[C@]43C)[C@@H]12
[1]; read-out: IC50
  IC50: > 1000 nM

## C=C(C)[C@@H]1CC[C@]2(C(=O)CC(C)=O)CC[C@]3(C)[C@H](CC[C@@H]4[C@@]5(C)CC[C@H](OC(=O)/C=C/N6CCN(C(=O)OC(C)(C)C)CC6)C(C)(C)[C@@H]5CC[C@]43C)[C@@H]12
[1]; read-out: IC50
  IC50: > 1000 nM

## C=C(C)[C@@H]1CC[C@]2(C(=O)N3CCN(C(=O)CC(C)(C)C(=O)O)CC3)CC[C@]3(C)[C@H](CC[C@@H]4[C@@]5(C)CC[C@H](Oc6ccc7c(c6)OCO7)C(C)(C)[C@@H]5CC[C@]43C)[C@@H]12
[1]; read-out: IC50
  IC50: > 1000 nM

## C=C(C)[C@@H]1CC[C@]2(C(=O)O)CC[C@]3(C)[C@H](CC[C@@H]4[C@@]5(C)CC[C@H](OC(=O)/C=C/c6ccc(OCOC)c(OCOC)c6)C(C)(C)[C@@H]5CC[C@]43C)[C@@H]12
[1]; read-out: IC50
  IC50: > 1000 nM

## C=C(C)[C@@H]1CC[C@]2(C(=O)N3CCN(C(=O)/C=C/c4ccc(OCc5cccc(Cl)c5)c(OC)c4)CC3)CC[C@]3(C)[C@H](CC[C@@H]4[C@@]5(C)CC[C@H](OC(=O)CC(C)(C)C(=O)O)C(C)(C)[C@@H]5CC[C@]43C)[C@@H]12
[1]; read-out: IC50
  IC50: > 1000 nM

## C=C(C)[C@@H]1CC[C@]2(CN3CCN(C(=O)/C=C/c4ccc5c(c4)OCO5)CC3)CC[C@]3(C)[C@H](CC[C@@H]4[C@@]5(C)CC[C@H](OC(=O)CC(C)(C)C(=O)O)C(C)(C)[C@@H]5CC[C@]43C)[C@@H]12
[1]; read-out: IC50
  IC50: > 1000 nM

## C=C(C)[C@@H]1CC[C@]2(C(=O)N3CCN(C(=O)/C=C/c4ccc(O)c(OCCCCCCCC)c4)CC3)CC[C@]3(C)[C@H](CC[C@@H]4[C@@]5(C)CC[C@H](OC(=O)CC(C)(C)C(=O)O)C(C)(C)[C@@H]5CC[C@]43C)[C@@H]12
[1]; read-out: IC50
  IC50: > 1000 nM
